From ChEMBL document CHEMBL4715728, “New bifunctional antioxidant/σ1 agonist ligands: Preliminary chemico-physical and biological evaluation” (Bioorg Med Chem, 2016)

Experiments:
[1] = Stability of compound in fasted state stimulated intestinal fluid at pH 1.3 assessed as half life in presence of 10 mg/ml pepsin by HPLC-UV assay; assay type: ADME; conditions: fasted state simulated intestinal fluid with pepsin
How it was run: (§1)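 HCl buffer with pepsin or phosphate buffer with pancreatin (10 or 40 mg/ml), preincubated at 37 °C. Drug stock (50 µM in ethanol/fasted state intestinal fluid 1:9) added and shaken at 37 °C, 650 rpm. Samples quenched with ice-cold acetonitrile containing 0.5% formic acid, centrifuged at 2 °C, and the supernatant assayed by HPLC-UV. Three experiments.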

[2] = Stability of compound in non-enzymatic stimulated-gastric fluid at pH 1.3 assessed as half life by HPLC-UV assay; assay type: physicochemical; conditions: non-enzymatic simulated gastric fluid
How it was run: (§2)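 Chemical hydrolysis in 0.02 M HCl buffer pH 1.3 (non-enzymatic simulated gastric fluid) or 0.02 M phosphate buffer pH 7.4, each containing 20% acetonitrile, at 37 °C. Started by adding the 10^-4 M acetonitrile stock. Samples taken over time and analyzed by HPLC-UV at 220 nm. Rate constants are means of triplicates.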

[3] = Cytotoxicity against Sprague-Dawley rat Cerebral cortex neuron assessed as cell viability at 0.1 uM incubated for 24 hrs by MTT assay relative to control; assay type: tissue-based; conditions: cerebral cortex neurons, read-out: Activity
How it was run: (§3)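 Primary fetal rat cortical neurons, matured 8 days, treated 24 h at 37 °C with compound (0.1–100 µM; 0.5% DMSO or water vehicle). MTT 0.7 mg/ml was then added for 30 min at 37 °C, and formazan was extracted with isopropanol/formic acid (95:5) and read at 560 nm. Untreated control was set as 100% viability. Four independent experiments.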

[4] = Cytotoxicity against Sprague-Dawley rat Cerebral cortex neuron assessed as cell viability at 1 uM incubated for 24 hrs by MTT assay relative to control; assay type: tissue-based; conditions: cerebral cortex neurons, read-out: Activity; how it was run: as §3
[5] = Cytotoxicity against Sprague-Dawley rat Cerebral cortex neuron assessed as cell viability at 10 uM incubated for 24 hrs by MTT assay relative to control; assay type: tissue-based; conditions: cerebral cortex neurons, read-out: Activity; how it was run: as §3
[6] = Cytotoxicity against Sprague-Dawley rat Cerebral cortex neuron assessed as cell viability at 25 uM incubated for 24 hrs by MTT assay relative to control; assay type: tissue-based; conditions: cerebral cortex neurons, read-out: Activity; how it was run: as §3
[7] = Cytotoxicity against rat Sprague-Dawley Cerebral cortex neuron assessed as cell viability at 50 uM incubated for 24 hrs by MTT assay relative to control; assay type: tissue-based; conditions: cerebral cortex neurons, read-out: Activity; how it was run: as §3
[8] = Cytotoxicity against Sprague-Dawley rat Cerebral cortex neuron assessed as LDH activity at 0.1 uM incubated for 24 hrs by LDH assay (reference value: […]); assay type: tissue-based
How it was run: (§4)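 Primary fetal rat cortical neurons, matured 8 days on poly-D-lysine, exposed 24 h at 37 °C to compound (0.1–100 µM; DMSO 0.5% or water vehicle). LDH released into 100 µl culture medium was measured by kit as the rate of NAD+ reduction (absorbance increase at 490 nm). Positive control was mitomycin C. Four independent experiments.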

[9] = Cytotoxicity against Sprague-Dawley rat Cerebral cortex neuron assessed as LDH activity at 10 uM incubated for 24 hrs by LDH assay; assay type: tissue-based; how it was run: as §4
[10] = Cytotoxicity against Sprague-Dawley rat Cerebral cortex neuron assessed as LDH activity at 25 uM incubated for 24 hrs by LDH assay (reference value: […]); assay type: tissue-based; how it was run: as §4
[11] = Cytotoxicity against Sprague-Dawley rat Cerebral cortex neuron assessed as LDH activity at 50 uM incubated for 24 hrs by LDH assay (reference value: […]); assay type: tissue-based; how it was run: as §4
[12] = Cytotoxicity against Sprague-Dawley rat Cerebral cortex neuron assessed as LDH activity at 100 uM incubated for 24 hrs by LDH assay (reference value: […]); assay type: tissue-based; how it was run: as §4
[13] = Antioxidant activity in Sprague-Dawley rat Cerebral cortex neuron assessed as total antioxidant capacity by measuring trolox equivalents at 0.1 uM after 24 hrs; assay type: functional
How it was run: (§5)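 Primary cerebral cortex neurons from rat fetuses, grown on poly-D-lysine in neurobasal medium with fetal calf serum (5% CO2, 37 °C), tested after 8 days in culture. Compounds in DMSO (0.5%) or sterile water were added and incubated 24 h at 37 °C. Cells were washed in ice-cold PBS and homogenized in 0.9% saline. Intracellular TAC (Trolox equiv.) and TOS (H2O2 equiv.) were read by kit. Ascorbic acid 10 µM (TAC) and H2O2 25 µM (TOS) served as positive controls. Four independent experiments.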

[14] = Antioxidant activity in Sprague-Dawley rat Cerebral cortex neuron assessed as total antioxidant capacity by measuring trolox equivalents at 1 uM after 24 hrs; assay type: functional; how it was run: as §5
[15] = Antioxidant activity in Sprague-Dawley rat Cerebral cortex neuron assessed as total antioxidant capacity by measuring trolox equivalents at 10 uM after 24 hrs; assay type: functional; how it was run: as §5
[16] = Antioxidant activity in Sprague-Dawley rat Cerebral cortex neuron assessed as total antioxidant capacity by measuring trolox equivalents at 50 uM after 24 hrs; assay type: functional; how it was run: as §5
[17] = Antioxidant activity in Sprague-Dawley rat Cerebral cortex neuron assessed as total oxidative stress level by measuring H2O2 equivalents at 1 uM after 24 hrs (reference value: 2.3 +/- 0.3 umol/L); assay type: functional; how it was run: as §5
[18] = Antioxidant activity in Sprague-Dawley rat Cerebral cortex neuron assessed as total oxidative stress level by measuring H2O2 equivalents at 10 uM after 24 hrs (reference value: 2.3 +/- 0.3 umol/L); assay type: functional; how it was run: as §5
[19] = Antioxidant activity in Sprague-Dawley rat Cerebral cortex neuron assessed as total oxidative stress level by measuring H2O2 equivalents at 50 uM after 24 hrs (reference value: 2.3 +/- 0.3 umol/L); assay type: functional; how it was run: as §5
[20] = Antioxidant activity in Sprague-Dawley rat Cerebral cortex neuron assessed as total oxidative stress level by measuring H2O2 equivalents at 100 uM after 24 hrs (reference value: 2.3 +/- 0.3 umol/L); assay type: functional; how it was run: as §5
[21] = Stability of compound in fasted state stimulated intestinal fluid at pH 1.3 assessed as half life in presence of 40 mg/ml pepsin by HPLC-UV assay; assay type: ADME; conditions: fasted state simulated intestinal fluid with pepsin; how it was run: as §1
[22] = Stability of compound in fasted state stimulated intestinal fluid at pH 7.4 assessed as half life in presence of 10 mg/ml pancreatin by HPLC-UV assay; assay type: ADME; conditions: for half-life: fasted state simulated intestinal fluid with pancreatin; how it was run: as §1
[23] = Stability of compound in fasted state stimulated intestinal fluid at pH 7.4 assessed as half life in presence of 40 mg/ml pancreatin by HPLC-UV assay; assay type: ADME; conditions: for half-life: fasted state simulated intestinal fluid with pancreatin; how it was run: as §1
[24] = Stability of compound in human plasma assessed as half life by HPLC-UV assay; assay type: ADME, cell-free
How it was run: (§6)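 Citrated human or rat plasma diluted to 80% with 0.02 M phosphate buffer pH 7.4, 37 °C with shaking. Compound added from a 1 mg/ml acetonitrile stock. Aliquots deproteinized with 0.01 M HCl in methanol, centrifuged, and analyzed by HPLC-UV (C8 column, KH2PO4/methanol pH 2.5, 220 nm). Remaining intact compound plotted against time. Three experiments.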

[25] = Stability of compound in rat plasma assessed as half life by HPLC-UV assay; assay type: ADME, cell-free; how it was run: as §6
[26] = Stability of compound in non-enzymatic stimulated-gastric fluid at pH 1.3 assessed as rate of compound hydrolysis by HPLC-UV assay; assay type: physicochemical; conditions: simulated gi fluid; how it was run: as §2
[27] = Stability of compound in fasted state stimulated intestinal fluid at pH 1.3 assessed as rate of compound hydrolysis in presence of 10 mg/ml pepsin by HPLC-UV assay; assay type: ADME; conditions: isolated protein; how it was run: as §1

Row | Compound | half-life [1] [h] | half-life [2] [h] | viability at 24 h, 0.1 µM [3] [%] | viability at 24 h, 1 µM [4] [%] | viability at 24 h, 10 µM [5] [%] | viability at 24 h, 25 µM [6] [%] | viability at 24 h, 50 µM [7] [%] | Activity [8] [mU/ml] | Activity [9] [mU/ml] | Activity [10] [mU/ml] | Activity [11] [mU/ml] | Activity [12] [mU/ml] | TAC [13] [mmol/L] | TAC [14] [mmol/L] | TAC [15] [mmol/L] | TAC [16] [mmol/L] | Activity [17] [µmol/L] | Activity [18] [µmol/L] | Activity [19] [µmol/L] | Activity [20] [µmol/L] | further results
1 | O=C(CCCCC1CCSS1)N1CCN(Cc2ccc(F)cc2)CC1 (configuration not stated) | 107 | 88 | 99.3 | 97.5 | 97.2 | 96 | 96.5 | 0.3 | 0.34 | 0.32 | 0.34 | 0.34 | 10.9 | 11.2 | 12.6 | 11.4 | 0.5 | 0.4 | 0.5 | 0.5 | half-life [21]: 37.2 h; half-life [22]: 75.1 h; half-life [23]: 32.3 h; half-life [24]: 4.21 h; half-life [25]: 2.92 h; Drug degradation [26]: 0.008 h⁻¹; Drug degradation [27]: 0.007 h⁻¹
2 | O=C(CCCCC1CCSS1)OC1CCN(Cc2ccc(F)cc2)CC1 (configuration not stated) | 3.77 | 47 | 97.5 | 98.3 | 96.9 | 97.1 | 95.8 | 0.3 | 0.29 | 0.3 | 0.32 | 0.32 | 11 | 11.2 | 11.1 | 13.5 | 0.4 | 0.4 | 0.5 | 0.5 | half-life [21]: 0.68 h; t1/2 ([22]; simulated gi fluid): Unstable; t1/2 ([23]; simulated gi fluid): Unstable; half-life [24]: 0.81 h; half-life [25]: 0.56 h; Drug degradation [26]: 0.015 h⁻¹; Drug degradation [27]: 0.184 h⁻¹
3 | COc1ccc(CN2CCN(C(=O)CCCCC3CCSS3)CC2)cc1 (configuration not stated) | 112 | 240 | 98.1 | 97.4 | 96.1 | 95.3 | 92.7 | 0.28 | 0.3 | 0.29 | 0.34 | 0.34 | 10.5 | 11.2 | 10.9 | 11 | 0.5 | 0.5 | 0.5 | 0.5 | half-life [21]: 23.7 h; half-life [22]: 60.9 h; half-life [23]: 41.6 h; half-life [24]: 5.28 h; half-life [25]: 4.13 h; Drug degradation [26]: 0.003 h⁻¹; Drug degradation [27]: 0.006 h⁻¹
4 | O=C(CCCCC1CCSS1)OC1CCN(Cc2ccccc2)CC1 (configuration not stated) | 24.5 | 58.7 | 99.8 | 98.7 | 97.8 | 98.1 | 97.6 | 0.3 | 0.29 | 0.32 | 0.3 | 0.32 | 10.8 | 10.9 | 11.4 | 13.6 | 0.5 | 0.4 | 0.4 | 0.5 | half-life [21]: 23.1 h; half-life [22]: 0.29 h; half-life [23]: 0.09 h; half-life [24]: 0.43 h; t1/2 [25]: Unstable; Drug degradation [26]: 0.012 h⁻¹; Drug degradation [27]: 0.028 h⁻¹
5 | COc1ccc(CN2CCC(OC(=O)CCCCC3CCSS3)CC2)cc1 (configuration not stated) | 39.1 | 52 | 99.5 | 98.4 | 97.1 | 96.2 | 95 | 0.28 | 0.34 | 0.32 | 0.34 | 0.34 | 10.8 | 11.3 | 11 | 10.9 | 0.4 | 0.4 | 0.5 | 0.5 | half-life [21]: 22.2 h; half-life [22]: 2.78 h; half-life [23]: 2.83 h; half-life [24]: 0.61 h; half-life [25]: 0.46 h; Drug degradation [26]: 0.013 h⁻¹; Drug degradation [27]: 0.018 h⁻¹
6 | O=C(CCCCC1CCSS1)N1CCN(Cc2ccccc2)CC1 (configuration not stated) | 69 | 93 | 99.4 | 98.6 | 97.5 | 96.8 | 96 | 0.3 | 0.32 | 0.32 | 0.34 | 0.34 | 10.4 | 11.1 | 12.6 | 14.8 | 0.5 | 0.4 | 0.5 | 0.5 | half-life [21]: 66.2 h; half-life [22]: 22.2 h; half-life [23]: 9.58 h; half-life [24]: 1.76 h; t1/2 [25]: Unstable; Drug degradation [26]: 0.007 h⁻¹; Drug degradation [27]: 0.01 h⁻¹
